Screens deposited in PubChem by several laboratories.
PREPL inh: inhibitors of human prolyl oligopeptidase-like enzyme PREPL. Q4J6C6. recombinant PREPL, fluorescence polarization activity-based probe. inhibition, % at 5.96 µM. hit rate 0.68% among 320,000. AID 2751; in the data active = inhibition above about 43%;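 note: 0% = enzyme with DMSO and 100% = wells lacking enzyme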
Target sequence (Q4J6C6 whole entry, looked up): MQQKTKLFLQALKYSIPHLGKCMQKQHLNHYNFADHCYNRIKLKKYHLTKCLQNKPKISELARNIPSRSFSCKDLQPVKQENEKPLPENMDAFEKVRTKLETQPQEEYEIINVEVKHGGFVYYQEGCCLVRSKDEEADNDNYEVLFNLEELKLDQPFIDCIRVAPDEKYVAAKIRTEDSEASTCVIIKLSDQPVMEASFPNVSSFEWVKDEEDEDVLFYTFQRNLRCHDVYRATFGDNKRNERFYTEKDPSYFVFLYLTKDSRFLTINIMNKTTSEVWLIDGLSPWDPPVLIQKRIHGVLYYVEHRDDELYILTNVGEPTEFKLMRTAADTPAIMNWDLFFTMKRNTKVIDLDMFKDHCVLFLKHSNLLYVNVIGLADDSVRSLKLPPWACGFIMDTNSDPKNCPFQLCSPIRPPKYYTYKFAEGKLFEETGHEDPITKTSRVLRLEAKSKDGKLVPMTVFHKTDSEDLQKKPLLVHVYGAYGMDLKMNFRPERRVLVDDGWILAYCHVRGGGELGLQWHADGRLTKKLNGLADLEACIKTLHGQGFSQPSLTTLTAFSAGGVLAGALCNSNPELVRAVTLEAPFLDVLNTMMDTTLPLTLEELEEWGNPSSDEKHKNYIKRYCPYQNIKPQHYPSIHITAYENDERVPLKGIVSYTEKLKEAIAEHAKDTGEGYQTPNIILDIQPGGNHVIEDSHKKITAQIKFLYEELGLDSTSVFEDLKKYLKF
MEKK2 mut-MEK5: signal of MEK5 binding to mutant human MEKK2 PB1 domain; bead flow cytometry, Alexa488-MEK5 binding to MEKK2 mutant; hit rate 0.35% among 290,000; percent response, % at 10 µM; in the data active = percent response above about 24%, passing the limit was not always enough
MEKK3 PB1 HTS: raises or lowers MEK5 binding to the human MEKK3 PB1 domain | Q99759 | binding response (% of control), % at 10 µM | hit rate 1.4% among 290,000 | AID 1529 | bead-based flow cytometry, Alexa488-MEK5 binding to MEKK3; actives lie on both sides; 0 = blocked by unlabeled MEK5, 100 = vehicle;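 active = binding response more than 3 SD above or below the average of its plate-row segment, actives on both sides; inconclusive = wells at one plate position flagged as instrument error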;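 note: Alexa488 bead fluorescence after subtracting the streptavidin-only scavenger bead signal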
UBC13 polyUb: human UBC13 polyubiquitination inhibition. P61088. UBC13 polyubiquitin chain formation, TR-FRET. inhibition, % at 20 µM. hit rate 0.47% among 330,000. AID 485273; in the data active = inhibition above about 45%, passing the limit was not always enough; inconclusive = no clear call, values can overlap the other calls
Apaf-1 inh: human Apaf-1 inhibition. O14727. reconstituted apoptosome caspase-3 activity, DEVD-Rh110 fluorescence. inhibition, % at 20 µM. hit rate 0.71% among 330,000. AID 489030; active = inhibition of at least 40% at 20 µM;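 note: plate controls were DMSO wells for no effect and DEVD-CHO caspase inhibitor wells for full effect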
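System: Apoptosome proteins | Medium: Hepes pH 7.5 with detergent and BSA | Also added: Cytochrome c trigger plus (Z-DEVD)2-Rh110 caspase-3 substrate | Incubation: 30 min compound preincubation, 50 min activation, room temperature | Detection: Rhodamine 110 fluorescence at Ex 480/Em 540 nm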
MEKK2 WT-MEK5: raises or lowers MEK5 binding to wildtype human MEKK2 PB1 domain; Q9Y2U5; bead flow cytometry, Alexa488-MEK5 binding to MEKK2 WT; actives lie on both sides; binding response (% of control), % at 10 µM; hit rate 1.1% among 290,000; AID 1531; in the data active = binding response below about 67% or above about 130%; inconclusive = no clear call, values can overlap the other calls; inactive = in between
Casp3 counter: counter-screen for UBC13 inhibitors: human caspase-3 inhibition | shares compounds with UBC13 polyUb | Recombinant caspase-3, Caspase-Glo 3/7 luminescence, 60 min | inhibition, % at 20 µM | hit rate 4% among 1,400 | AID 488856;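 active = mean inhibition across replicates above about 26%, limit read from the data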;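 note: plate controls were DMSO with caspase-3 for no effect and DMSO wells lacking enzyme for full effect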
UBC13 conf: confirmation of human UBC13 polyubiquitin inhibitors | shares compounds with UBC13 polyUb | UBC13 polyubiquitination, TR-FRET, biochemical | inhibition, % at 10 µM | hit rate 68% among 1,400; in the data active = inhibition above about 45%; inconclusive = no clear call, values can overlap the other calls
* = called active by the depositor; u = inconclusive; x = no result given. A selection: hits, their analogues and other compounds. The true share with any hit is near 3.1%.

SMILES	PREPL inh	MEKK2 mut-MEK5	MEKK3 PB1 HTS	UBC13 polyUb	Apaf-1 inh	MEKK2 WT-MEK5	Casp3 counter	UBC13 conf
CN1CCN(C(=O)C2CCC(=O)N(CCc3cccc(F)c3)C2)CC1 (centres undefined)	-8	-4	101	-4	-3	103	x	x
CCCN(CC1CC1)C(=O)COC(=O)c1oc2c(F)cccc2c1C	-1	x	x	10	5	x	x	x
CCC(=O)Nc1ccc(N2CCN(C(=O)c3ccccc3C)CC2)cc1	10	-4	86	11	-9	92	x	x
CCCc1nc2ccccc2c(=O)n1NC(=O)c1c(O)c2ccccc2n(C)c1=O	0	-8	95	47*	-1	90	1	12
COc1cc(OC)cc(C(=O)Nc2nc3ccc(S(C)(=O)=O)cc3s2)c1	14	-2	101	-2	7	105	x	x
O=C(CCNC(=O)c1ccccc1Cl)Nc1nc2ccccc2s1	10	-11	101	80*	-4	86	2	101*
O=C(Nc1nc2c(s1)CCCC2)c1cccs1	-6	4	98	5	14	102	x	x
CCN(CC)CCCNc1nc2cc(OC)c(OC)cc2c2nc(-c3ccccc3)nn12	17	5	100	55*	31	129	-1	45*
O=C(NNC(=O)c1ccccn1)c1ccc(OC(F)F)cc1	6	x	x	96*	-4	x	59*	68*
Cc1cc(=O)oc2cc(OC(C)C(=O)NC3CCCC3)ccc12 (centres undefined)	-2	1	100	4	-1	99	x	x
CCN1CCN(C(=O)c2cc(-c3ccco3)nc3ccccc23)CC1	16	x	x	52*	1	x	4	32
Cc1nc(N)sc1C(=O)N/N=C/c1c[nH]c2ccccc12	11	6	104	79*	-14	105	14	114*
O=C(N1CCOCC1)N1CCN(S(=O)(=O)c2ccc(F)cc2)CC1	9	4	112	-3	5	109	x	x
CCOc1ccc(-c2nc(S(=O)(=O)c3ccccc3)c(NC)o2)cc1	5	1	100	47*	-8	99	0	33
O=C(NCCCN1CCOCC1)c1ccccc1	2	5	101	6	-7	104	x	x
CC1=C/C(=C\c2ccc(Br)o2)C(=O)O1	6	0	99	0	-11	114	x	x
CC(=O)NC(c1cc(Cl)c2ccccc2c1O)C(C)C (centres undefined)	2	x	x	81*	5	x	-4	56*
O=C(CN(C(=O)c1csnn1)c1cccc(C(F)(F)F)c1)NCc1ccc(F)cc1	0	-3	101	0	7	102	x	x
Cn1cccc1CC(=O)N/N=C/c1ccc(Cl)c([N+](=O)[O-])c1	13	-5	102	-4	-6	100	x	x
COc1ccc(C(=O)N2CCNC(=O)C2)cc1S(=O)(=O)Nc1ccc(Br)cc1	9	x	x	3	-2	x	x	x
COC(=O)c1c(-c2ccc(OC)cc2)oc2ccc(-c3cc(OC)c(OC)c(OC)c3)cc12	6	6	116	52*	3	113	-1	u
COc1cccc(CNC(=O)CCS(=O)(=O)c2cc3c(cc2C)NC(=O)CO3)c1	18	5	102	3	7	98	x	x
O=C(COC(=O)c1cc(=O)[nH]c2ccccc12)NCc1ccc(Cl)cc1	-20	x	x	18	-5	x	x	x
Cc1ccccc1C(=O)N1CCN(c2ccc(NC(=S)NC(=O)c3cccs3)cc2)CC1	23	-2	103	86*	1	98	2	85*
COc1cccc(-c2nnc3n2N=C(c2cc(OC)ccc2OC)CS3)c1	-2	-1	101	56*	11	95	-3	48*
SMILES	PREPL inh	MEKK2 mut-MEK5	MEKK3 PB1 HTS	UBC13 polyUb	Apaf-1 inh	MEKK2 WT-MEK5	Casp3 counter	UBC13 conf
Cc1noc(C)c1S(=O)(=O)N1CCN(c2ccccc2Cl)CC1	x	x	x	-1	15	x	x	x
CCc1ccc(C2CC(c3ccc(F)cc3)Nc3nc(N)nn32)cc1 (centres undefined)	24	-2	100	49*	8	99	-1	7
CCCCOc1ccc(-c2cnc3ccccc3n2)cc1	-8	-1	119	54*	-1	98	93*	u
COc1ccc2sc(-c3ccc(N(C)C)cc3)c(C#CC(C)(C)O)c2c1	13	x	x	18	4	x	x	x
CCOC(=O)N1CCC(NC(=O)CC2C(=O)NCCN2Cc2cccc(F)c2F)CC1 (centres undefined)	4	6	102	7	-9	107	x	x
CCN1CCN(C(=O)CSc2cc(=O)n(CC)c3ccccc23)CC1	-1	-2	100	47*	2	100	-2	u
CC1(C)NC(=O)N(CCCC(=O)Nc2ccc(C(F)(F)F)cc2)C1=O	1	x	x	-2	12	x	x	x
CCn1c(=O)c2cc(C(=O)NCCN(C)C)sc2c2ccccc21	-1	6	105	46*	0	113	-1	35
Cc1c(NC(=S)NC(=O)c2cccc(Cl)c2)c(=O)n(-c2ccccc2)n1C	-5	0	100	4	-3	97	x	x
Cc1ccc(CNC(=O)CSc2ncc(C(=O)Nc3ccccc3)c(=O)n2C)cc1	-7	x	x	55*	-9	x	95*	63*
CC(OC(=O)c1ccc(Cl)cc1)C(=O)NCC1CCCCC1 (centres undefined)	-2	x	x	-13	-6	x	x	x
CCOC(=O)N1CCN(C(=O)CCc2ccc(S(=O)(=O)NC(C)(C)C)cc2)CC1	x	-1	102	-7	-1	102	x	x
CN(C)CCOc1ccc(-c2c(-c3ccccc3)sc3ccccc23)cc1	5	x	x	82*	77*	x	-2	90*
COc1ccc(N(CC(=O)N2CCC(C(N)=O)CC2)S(=O)(=O)c2ccccc2)cc1	-4	1	102	9	3	103	x	x
Fc1ccc(C2=NN(c3ccccc3)C(c3ccco3)C2)cc1 (centres undefined)	2	-9	95	16	7	85	x	x
CCOc1ccccc1NC(=O)CN1CCC(C(=O)c2ccc(F)cc2)CC1	11	7	107	73*	23	106	0	78*
Cc1ccc(/C(N)=N/OC(=O)C(C)c2ccc([N+](=O)[O-])cc2)cc1 (centres undefined)	4	4	108	-3	16	111	x	x
